High-throughput results: PubChem BioAssay, Broad Institute
This is a sample that favours compounds with a hit; in the whole collection about 3.3% have one here.
DENV2 CPE: protects cells from dengue virus 2 cytopathic effect; 350,000 tested, 1.7% active; CPE inhibition, % at 9.99 µM; DENV2-infected cells, cytopathic effect rescue, plate reader; in the data active means CPE inhibition above about 20%, passing the limit was not always enough; inconclusive means no clear call, values can overlap the other calls; tested in BHK-21 cells;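 further: 0% = median of neutral control wells and 100% = median of positive control wells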
C2C12 statin: protects C2C12 myotubes from simvastatin toxicity. rescue of ATP level, % at 7.49 µM. ATP luminescence, 48 h; scaled: DMSO 0, geranylgeraniol control 100. AID 602340. 330,000 tested, 0.78% active;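 active means mean ATP rescue above about 67%, or every replicate alone reaching that limit, limit read from the data, passing the limit was not always enough; inconclusive means no clear call, values can overlap the other calls; inactive means mean under the limit and some replicate under it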;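 further: myotubes were challenged with 10 µM simvastatin during compound exposure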
E-selectin induc: induces E-selectin expression in human endothelial cells; AID 686992; P16581; activation, % at 7.58 µM; HUVEC E-selectin immunofluorescence imaging; normalized: neutral wells 0, TNF-alpha wells 100; 260,000 tested, 0.37% active;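 active means mean E-selectin-positive cell signal at least 10% of the positive control, reached in at least 60% of replicates, without over 20% cell loss; inconclusive means no rule given, readout overlaps actives, possibly toxicity-flagged; inactive means the rest, including those meeting only one limit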
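Test system: HUVEC | Signal: Immunofluorescence imaging | Read-out: Percent E-selectin-positive cells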
Xi reactivation: reactivates the inactive X chromosome in mouse fibroblasts; XiGFP mouse fibroblasts, % GFP-positive cells imaging, 3 d; cells co-treated with 5-aza-dC sensitizer; scaled so ellipticine positive control = 100%; activation, % at 7.58 µM; 360,000 tested, 0.055% active; AID 743238;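 active means mean normalized replicate activation at least 10% and every replicate at or above 10%; inconclusive means only one of the two criteria met; inactive means mean below 10% and not all replicates reach 10%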;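 further: 0% = median of on-plate neutral control wells and 100% = ellipticine 6 µM median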
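System: 68-5-11 XiGFP fibroblast line; Timing: 3 days compound exposure; Compound dosing: one concentration, pinned; Benchmarks: positive control ellipticine, 6 µM final; Buffer or medium: DMEM containing 5-aza-dC.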
FGF22 binding: shifts melting point of recombinant human FGF22; Q9HCT0; recombinant FGF22 thermal shift, SYPRO orange fluorescence; percent of sucrose octasulfate shift, DMSO zero; activity (Tm shift, normalised), % at 9.99 µM; 340,000 tested, 1.5% active;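 active means mean Tm shift, scaled 0 neutral to 100 positive control, at about 1.3% or above, every replicate too, limit read from the data; inconclusive means no clear call, values can overlap the other calls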
Target sequence (Q9HCT0 whole entry, looked up): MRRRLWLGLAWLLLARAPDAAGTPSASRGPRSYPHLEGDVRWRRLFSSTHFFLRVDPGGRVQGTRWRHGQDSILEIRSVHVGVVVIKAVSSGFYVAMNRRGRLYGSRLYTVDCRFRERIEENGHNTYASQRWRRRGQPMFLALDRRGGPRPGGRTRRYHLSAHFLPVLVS
PglD DTNB: inhibitors of Campylobacter jejuni PglD acetyltransferase; inhibition, % at 12.5 µM; purified PglD enzyme, DTNB colorimetric CoA detection; AID 602405; 360,000 tested, 0.098% active; in the data active means inhibition above about 16%, passing the limit was not always enough; inconclusive means no clear call, values can overlap the other calls
An asterisk follows results filed as active; u = inconclusive; x = not tested or not shown.

SMILES	DENV2 CPE	C2C12 statin	E-selectin induc	Xi reactivation	FGF22 binding	PglD DTNB
CN(C)C(=O)c1ccc(-c2ccccc2[C@H]2[C@H](C#N)N(C(=O)C3CCCCC3)[C@H]2CO)cc1	28.0*	x	0.0	0.2	0.0	x
[O-]/C(=C(\C(=S)NCc1ccccc1)[n+]1ccccc1)c1ccc(Cl)s1	-3.6	3.8	x	0.1	43.0*	-1.2
COc1ccc(CN2C[C@@H](C)[C@H](OC)CN(C)C(=O)c3cc(NC(=O)c4nc5ccccc5s4)ccc3OC[C@H]2C)cc1	4.0	-0.7	-0.3	-0.2	-0.5	-0.4
CCC(=O)Nc1ccc2c(c1)C(=O)N(C)[C@@H]1CC[C@H](CC(=O)O)O[C@H]1CO2	24.0*	20.1	0.1	0.3	0.0	17.6
C[C@@H]1CN([C@@H](C)CO)C(=O)c2cc(NS(=O)(=O)c3ccccc3)ccc2O[C@@H](C)CCCCO[C@H]1CN(C)Cc1ccncc1	-3.1	x	x	0.0	0.0	4.5
C[C@H]1CN([C@@H](C)CO)C(=O)c2cc(NS(=O)(=O)c3ccc(F)cc3)ccc2O[C@@H]1CN(C)S(=O)(=O)c1ccc(F)cc1	54.5*	u	0.7	0.4	-0.2	7.0
CCCn1c(=S)[nH]c2cc(C(=O)N3CCN(C(=O)OCC)CC3)ccc2c1=O	2.4	8.6	x	0.3	-0.1	-6.7
CN(C)C(=O)C[C@@H]1C=C[C@@H](NC(=O)NC2CCCCC2)[C@H](CO)O1	72.7*	-4.2	1.3	-0.2	0.0	7.3
Cc1ccc(S(=O)(=O)N(C)C[C@@H]2Oc3ccc(NC(=O)C4CCCCC4)cc3CC(=O)N([C@@H](C)CO)C[C@@H]2C)cc1	-4.3	-8.7	0.2	-0.3	0.2	7.1
CCC(=O)N(C)C[C@H]1Oc2cc(-c3cccc(OC)c3)ccc2S(=O)(=O)N([C@@H](C)CO)C[C@H]1C	5.1	-13.6	-0.1	-0.8	-0.3	-0.3
C[C@H]1CN([C@@H](C)CO)C(=O)c2cccc(NC(=O)c3ccncc3)c2O[C@@H]1CN(C)C(=O)Nc1ccccc1	u	3.9	0.1	0.5	-0.4	5.1
O=C(Nc1cc(C(F)(F)F)ccc1N1CCCCC1)c1ccco1	x	4.7	x	x	x	-4.6
C[C@@H]1CN([C@@H](C)CO)C(=O)c2cccc(NC(=O)c3ccc(-c4nccs4)cc3)c2O[C@@H]1CN(C)C(=O)Nc1ccc(C(F)(F)F)cc1	0.2	11.2	-0.1	0.0	1.4*	-1.0
C[C@H](CO)N1C[C@H](C)[C@H](CN(C)CC2CCOCC2)Oc2cc(Br)ccc2S1(=O)=O	u	-23.8	-0.7	1.5	-0.1	-2.1
C[C@@H]1CN([C@H](C)CO)C(=O)c2cccc(NC(=O)C3CCOCC3)c2O[C@@H]1CN(C)Cc1ccc(C(=O)Nc2ccccc2N)cc1	46.6*	110.1*	1.5	-0.9	-0.6	-0.6
c1ccc(-c2cn(CC3CCCCC3)nn2)cc1	-12.5	4.9	x	0.0	0.0	-0.7
COc1ccc2c3c([nH]c2c1)[C@H](CO)N(C(=O)c1cccc(F)c1)CC31CCN(C(=O)c2ccccc2)CC1	11.6	x	0.0	0.0	-0.1	x
O=C(NCc1ccccc1)C1=C[C@H](c2csc3ccccc23)C[C@H](OCCCCO)O1	2.0	13.4	0.9	0.2	-0.3	1.5
NC(=N\N=Cc1ccccc1)/C(N)=N/N=Cc1ccccc1	-4.3	5.6	-0.1	0.1	44.0*	-7.7
C[C@H]1CN([C@@H](C)CO)C(=O)c2cc(C#CC3CC3)cnc2O[C@H]1CN(C)C(=O)Cc1ccccn1	1.7	35.9	0.0	0.4	0.2	-1.9
Oc1[nH]c2ccccc2c1N=Nc1ccc(C(F)(F)F)cn1	x	-3.8	x	x	x	-2.5
Cc1cc(C)n2c(NC3CCCCC3)c(-c3ccccn3)nc2n1	29.0*	x	0.1	0.1	0.6	x
CCN1C(=O)C(=O)c2cc(C)ccc21	-11.9	-4.1	-0.1	0.5	0.2	-1.5
CCC(=O)Nc1ccc2c(c1)OC[C@H](C)N(CCC(F)(F)F)C[C@@H](C)[C@H](OC)CN(C)C2=O	24.1*	-11.4	-0.2	0.4	-0.1	1.0
CN(C)C(=O)C[C@H]1CC[C@H]2[C@@H](COc3ccc(NC(=O)c4ccc(F)c(F)c4)cc3C(=O)N2C)O1	-6.7	15.3	0.0	0.1	0.0	-1.5
SMILES	DENV2 CPE	C2C12 statin	E-selectin induc	Xi reactivation	FGF22 binding	PglD DTNB
C/C=C/C(=O)OCC(=O)Nc1ccc(OC)c(OC)c1	14.9	x	x	0.0	43.2*	x
CCC(=O)Nc1ccc(NC(=S)NC(=O)c2oc3ccccc3c2C)cc1	x	x	x	0.1	x	2.9
CCOc1ccc2[nH]c(=O)c(CN(CCCN3CCOCC3)Cc3nnnn3Cc3ccc(OC)cc3)cc2c1	5.1	x	x	0.0	43.1*	x
CC(=O)N(C)C[C@@H]1Oc2ncc(C#Cc3ccncc3)cc2C(=O)N([C@@H](C)CO)C[C@H]1C	-3.7	19.2	-0.3	0.5	0.1	-2.8
COc1cc(C(=S)N2CCCCC2)ccc1OCC(=O)Nc1ccc(F)cc1	98.1*	-4.3	-0.3	0.3	-0.2	6.6
C[C@H]1CN([C@@H](C)CO)C(=O)c2cccc(NS(=O)(=O)c3cccs3)c2O[C@@H]1CN(C)Cc1ccc(Oc2ccccc2)cc1	8.2	83.2*	-36.1	0.0	0.1	-9.4
COC(=O)[C@]12C[C@H](CC(=O)N3CCC(c4ccccc4)CC3)C(=O)N(Cc3ccccc3)C1=C[C@H](C1CCCC1)O[C@@H]2C	45.4*	x	-0.4	0.0	-0.3	x
FCCCOc1ccc(-c2ccnc3ncnn23)cc1	4.5	5.1	-2.1	0.1	0.1	3.5
Cc1ccc(S(=O)(=O)N(C)C[C@H]2Oc3ncc(C#CC4(O)CCCC4)cc3C(=O)N([C@H](C)CO)C[C@H]2C)cc1	20.8*	-19.8	-0.5	-0.1	0.0	0.8
CCCN1C[C@H](C)[C@H](OC)CN(C)C(=O)c2ccc(NC(=O)c3ccccc3F)cc2OC[C@H]1C	3.9	5.8	-0.2	0.0	-0.1	-6.3
COc1cccc(CN2CCCC(CNC(=O)c3ccc(F)cc3)C2)c1OC (stereo not given)	x	x	0.1	0.2	43.0*	x
CN(C)C(=O)c1ccc(NC(=O)c2ccc(-c3ccc(Cl)cc3)o2)cc1	-1.2	-17.2	0.1	-0.1	1.8*	-1.2
COc1cc(C(=O)OCCN2CCOCC2)ccc1O	x	108.5*	x	x	x	-0.8
O=C(C[C@@H]1C=C[C@@H](NS(=O)(=O)c2ccccc2)[C@H](CO)O1)N1CCC(Cc2ccccc2)CC1	u	x	-0.7	-0.7	0.8	x
Cc1ccc(NC(=O)COC(=O)C2=COCCO2)cc1	x	-0.9	x	x	x	-3.4
C/C(=N\NC(=O)c1cc(C(C)C)[nH]n1)c1ccco1	-0.4	x	27.0*	0.0	0.1	x
O=C(c1ccccc1F)N1C[C@@H]2O[C@H](CNS(=O)(=O)c3ccccc3)CC[C@@H]21	61.1*	x	x	x	x	x
COc1ccc(NC(=O)Nc2cccc3c2O[C@@H](CN(C)C(=O)Nc2ccc4c(c2)OCO4)[C@@H](C)CN([C@@H](C)CO)C3=O)cc1	27.1*	48.7	-0.2	1.5	-1.0	3.1
